{"source": "ChEMBL document CHEMBL3822375", "about": "“Preclinical Characterization of 3β-(N-Acetyl l-cysteine methyl ester)-2aβ,3-dihydrogaliellalactone (GPA512), a Prodrug of a Direct STAT3 Inhibitor for the Treatment of Prostate Cancer” (J Med Chem, 2016)", "key": {"[1]": {"test": "Chemical stability of the compound in phosphate buffer saline assessed as half life at 10 uM at pH 7.4 by LC-MS/MS analysis", "format": "physicochemical", "conditions": "phosphate buffered saline", "procedure,_shortened": "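Compound diluted from DMSO (or methanol) stock to 10 µM, 2% solvent final, n=2. Matrix was 0.1 M PBS pH 7.4, or […] HCl with 2 mg/mL NaCl adjusted to pH 1.2. Mixed on a shaker; sampled at nominal 5, 15, 30 and 60 min plus T=0. LC-MS/MS with internal standard; % remaining relative to T=0. Formation of parent also monitored.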"}, "[2]": {"test": "Clearance in mouse plasma at 1.25 mg/kg, iv by LC-MS/MS analysis", "format": "ADME, organism-based", "procedure,_shortened": "(§1)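 Single dose to mice; oral, iv or ip as listed, in 5% DMSO/50 mM citrate buffer pH 4.0 (dosing solutions 0.5, 2 or 5 mg/mL). Oral dosing at 20 mL/kg. Terminal blood under barbiturate anaesthesia at eight time-points to 8 h, n=3 mice per time-point, EDTA plasma. Acetonitrile precipitation with internal standard, LC-MS/MS against plasma calibration lines. Non-compartmental analysis on mean data, trapezoidal AUC.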"}, "Mus musculus [3]": {"test_system": "Mus musculus", "test": "AUC (0 to infinity) in mouse plasma at 10 mg/kg, po by LC-MS/MS analysis", "format": "ADME, organism-based", "design": "dose 10 mg/kg, route oral, time infinity", "conditions": "in vivo", "procedure,_shortened": "as §1"}, "PC-3 [4]": {"test_system": "PC-3", "test": "Cytotoxicity against human PC3 cells assessed as inhibition of cell viability at 3 uM after 72 hrs by WST-1 proliferation assay", "format": "functional, cell-based", "procedure,_shortened": "(§2)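 Cells in RPMI-1640 (DU145, LNCaP, LNCaP-IL6+) or HAM's F-12 (PC3) with 10% FBS. DU145 and LNCaP-IL6+ seeded at 2 000 cells/well, LNCaP and PC3 at 5 000 cells/well, adhered 24 h, then exposed to compound for 72 h. WST-1 absorbance read at 450 nm with 630 nm reference. Background subtracted; expressed as percent of untreated cells.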"}, "[5]": {"test": "Apparent half life in mouse plasma at 5 mg/kg, ip", "format": "ADME, organism-based"}, "[6]": {"test": "Half life in mouse plasma by LC-MS/MS analysis", "format": "ADME, cell-free"}, "[7]": {"test": "Antiproliferative activity against human DU145 cells after 72 hrs by WST-1 proliferation assay", "format": "functional, cell-based", "conditions": "DU-145, 72 h", "procedure,_shortened": "as §2"}, "LNCaP [8]": {"test_system": "LNCaP", "test": "Cytotoxicity against human LNCAP cells assessed as inhibition of cell viability at 3 uM after 72 hrs by WST-1 proliferation assay", "format": "functional, cell-based", "procedure,_shortened": "as §2"}, "[9]": {"test": "Efflux ratio of apparent permeability across apical to basolateral side over basolateral to apical side in human Caco2 cells at 20 uM measured after 120 mins by UPLC-MS/MS analysis", "format": "ADME, cell-based", "conditions": "caco-2, 2 h", "procedure,_shortened": "(§3)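 Caco-2 monolayers in Hanks' balanced salt solution with 10 mM Hepes, pH 7.4. Apical and basolateral transport measured at 20 µM test item. Both compartments sampled at 0, 60 and 120 min and analysed by UPLC-MS/MS.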"}, "DU-145 [10]": {"test_system": "DU-145", "test": "Antiproliferative activity against human DU145 cells expressing pSTAT3 at 3 uM after 72 hrs by WST-1 proliferation assay", "format": "functional, cell-based", "procedure,_shortened": "as §2"}, "[11]": {"test": "Drug metabolism in S9 intestinal fraction (unknown origin) assessed as glutathione conjugate formation", "format": "ADME"}, "[12]": {"test": "Tmax in mouse plasma at 1.25 mg/kg, iv by LC-MS/MS analysis", "format": "ADME, organism-based"}, "PC-3 [13]": {"test_system": "PC-3", "test": "Antiproliferative activity against human PC3 cells at 3 uM after 72 hrs by WST-1 proliferation assay", "format": "functional, cell-based", "procedure,_shortened": "as §2"}, "Mus musculus [14]": {"test_system": "Mus musculus", "test": "AUC (0 to infinity) in mouse plasma at 5 mg/kg, ip by LC-MS/MS analysis", "format": "ADME, organism-based", "design": "dose 5 mg/kg, route intraperitoneal, time infinity", "conditions": "in vivo", "procedure,_shortened": "as §1"}, "Mus musculus [15]": {"test_system": "Mus musculus", "test": "AUC (0 to t) in mouse plasma at 10 mg/kg, po by LC-MS/MS analysis", "format": "ADME, organism-based", "conditions": "in vivo", "procedure,_shortened": "as §1"}, "DU-145 [16]": {"test_system": "DU-145", "test": "Cytotoxicity against human DU145 cells expressing pSTAT3 assessed as inhibition of cell viability at 3 uM after 72 hrs by WST-1 proliferation assay", "format": "functional, cell-based", "procedure,_shortened": "as §2"}, "[17]": {"test": "Apparent permeability from apical to basolateral side in human Caco2 cells at 20 uM measured after 120 mins by UPLC-MS/MS analysis", "format": "ADME, cell-based", "conditions": "Caco-2", "procedure,_shortened": "as §3"}, "[18]": {"test": "Stability of compound assessed as compound disappearance measured after 2 hrs by LC-MS/MS analysis", "format": "physicochemical"}, "[19]": {"test": "Apparent half life in mouse plasma at 1.25 mg/kg, iv by LC-MS/MS analysis", "format": "ADME, organism-based", "conditions": "read-out: t1/2(app)", "procedure,_shortened": "as §1"}, "[20]": {"test": "Apparent half life in mouse plasma at 10 mg/kg, po by LC-MS/MS analysis", "format": "ADME, organism-based", "conditions": "read-out: t1/2(app)", "procedure,_shortened": "as §1"}, "[21]": {"test": "Metabolic stability in mouse hepatocytes assessed as compound disappearance measured after 2 hrs by LC-MS/MS analysis", "format": "ADME, cell-based, Hepatocyte", "conditions": "read-out: Drug degradation", "procedure,_shortened": "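Cryopreserved mouse hepatocytes incubated with an initial 10 µM test item (DMSO stock) in Celsis InVitro HI medium, pH 7.4, 37 °C. Cell viability checked by Trypan blue. Sampled at 0 and 120 min and stopped with an equal volume of acetonitrile. Analysed by UPLC/Q-TOF-MS.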"}, "[22]": {"test": "Volume of distribution in mouse plasma at 1.25 mg/kg, iv by LC-MS/MS analysis", "format": "ADME, organism-based"}, "[23]": {"test": "Cmax in mouse plasma at 5 mg/kg, ip by LC-MS/MS analysis", "format": "ADME, organism-based", "design": "dose 5 mg/kg, route intraperitoneal", "procedure,_shortened": "as §1"}, "[24]": {"test": "Solubility of the compound in phosphate buffer saline at pH 7.4 by LC-MS analysis", "format": "physicochemical", "conditions": "phosphate buffered saline"}, "Mus musculus [25]": {"test_system": "Mus musculus", "test": "AUC (0 to t) in mouse plasma at 1.25 mg/kg, iv by LC-MS/MS analysis", "format": "ADME, organism-based", "conditions": "in vivo", "procedure,_shortened": "as §1"}, "LNCaP [26]": {"test_system": "LNCaP", "test": "Antiproliferative activity against human LNCAP cells at 3 uM after 72 hrs by WST-1 proliferation assay", "format": "functional, cell-based", "procedure,_shortened": "as §2"}, "LNCaP [27]": {"test_system": "LNCaP", "test": "Cytotoxicity against human LNCAP cells expressing IL6 and pSTAT3 assessed as inhibition of cell viability at 3 uM after 72 hrs by WST-1 proliferation assay", "format": "functional, cell-based", "procedure,_shortened": "as §2"}, "Hepatocyte": {"test_system": "Hepatocyte", "test": "Drug level in mouse hepatocytes treated with 3-beta-(N-Acetyl-L-cysteine methyl ester)-2a-beta,3-dihydrogaliellalactone measured after 2 hrs by UPLC-MS analysis", "format": "ADME, cell-based", "procedure,_shortened": "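Cryopreserved mouse hepatocytes in Celsis InVitro HI medium, pH 7.4, 37 °C, with 10 µM initial compound from DMSO stock. Sampled at 0 and 120 min, quenched with an equal volume of acetonitrile, analysed by UPLC/Q-TOF-MS. Viability checked by Trypan blue.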"}, "LNCaP [28]": {"test_system": "LNCaP", "test": "Antiproliferative activity against human LNCAP cells expressing IL6 and pSTAT3 at 3 uM after 72 hrs by WST-1 proliferation assay", "format": "functional, cell-based", "procedure,_shortened": "as §2"}, "Mus musculus [29]": {"test_system": "Mus musculus", "test": "AUC (0 to t) in mouse plasma at 5 mg/kg, ip by LC-MS/MS analysis", "format": "ADME, organism-based", "conditions": "in vivo", "procedure,_shortened": "as §1"}, "[30]": {"test": "Cmax in mouse plasma at 1.25 mg/kg, iv by LC-MS/MS analysis", "format": "ADME, organism-based", "design": "dose 1.25 mg/kg, route intravenous", "procedure,_shortened": "as §1"}, "[31]": {"test": "Half life in mouse plasma at 5 uM by LC-MS/MS analysis", "format": "ADME, cell-free", "procedure,_shortened": "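Plasma of each species incubated at 37 °C with compound at 5 µM initial, 1% DMSO, n=2. Simvastatin and eucatropine run as controls. Aliquots taken at 0, 5, 15, 30 and 60 min and quenched with acetonitrile containing internal standard, then analysed by LC-MS/MS.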"}, "Mus musculus [32]": {"test_system": "Mus musculus", "test": "AUC (0 to infinity) in mouse plasma at 1.25 mg/kg, iv by LC-MS/MS analysis", "format": "ADME, organism-based", "design": "dose 1.25 mg/kg, time infinity, route intravenous", "conditions": "in vivo", "procedure,_shortened": "as §1"}, "[33]": {"test": "Tmax in mouse plasma at 5 mg/kg, ip by LC-MS/MS analysis", "format": "ADME, organism-based"}}, "note": "pIC50: −log10 of the molar value. Calls of active or inactive are those of the source. No cut-off for these calls is given here.", "data": [{"smiles": "C[C@@H]1C=C2C(=O)O[C@@H]3CC[C@H](C1)[C@]23O", "values": [{"measurement": "half-life at 10 µM", "setting": "[1]", "result": "> 9.8", "unit": "h"}, {"measurement": "clearance", "setting": "[2]", "result": 7.3, "unit": "mL/min/kg"}, {"measurement": "AUC", "setting": "Mus musculus [3]", "result": 6, "unit": "µg/mL/min"}, {"measurement": "inhibition", "setting": "PC-3 [4]", "result": "inactive"}, {"measurement": "half-life", "setting": "[5]", "result": 2.4, "unit": "h"}, {"measurement": "half-life", "setting": "[6]", "result": 1.23, "unit": "h"}, {"measurement": "pIC50", "setting": "[7]", "result": 5.52}, {"measurement": "inhibition", "setting": "LNCaP [8]", "result": "inactive"}, {"measurement": "Ratio", "setting": "[9]", "result": 2}, {"measurement": "Activity", "setting": "DU-145 [10]", "result": "Active"}, {"measurement": "Drug metabolism", "setting": "[11]", "result": "metabolite_detected"}, {"measurement": "Tmax", "setting": "[12]", "result": 5, "unit": "min"}, {"measurement": "Activity", "setting": "PC-3 [13]", "result": "inactive"}, {"measurement": "AUC", "setting": "Mus musculus [14]", "result": 372, "unit": "µg/mL/min"}, {"measurement": "AUCt", "setting": "Mus musculus [15]", "result": 5, "unit": "µg/mL/min"}, {"measurement": "inhibition", "setting": "DU-145 [16]", "result": "Active"}, {"measurement": "Papp A→B at 2 h, 20 µM", "setting": "[17]", "result": 65.9, "unit": "×10⁻⁶ cm/s"}, {"measurement": "Stability", "setting": "[18]", "result": "Stable"}, {"measurement": "half-life", "setting": "[19]", "result": 2.17, "unit": "h"}, {"measurement": "half-life", "setting": "[20]", "result": 1.48, "unit": "h"}, {"measurement": "metabolised at 2 h", "setting": "[21]", "result": 45, "unit": "%"}, {"measurement": "Vd", "setting": "[22]", "result": 1.4, "unit": "L/kg"}, {"measurement": "Cmax", "setting": "[23]", "result": 5520, "unit": "ng/mL"}, {"measurement": "solubility", "setting": "[24]", "result": 143, "unit": "µM"}, {"measurement": "AUCt", "setting": "Mus musculus [25]", "result": 159, "unit": "µg/mL/min"}, {"measurement": "Activity", "setting": "LNCaP [26]", "result": "inactive"}, {"measurement": "inhibition", "setting": "LNCaP [27]", "result": "Active"}, {"measurement": "Drug metabolism", "setting": "Hepatocyte", "result": "metabolite_detected"}, {"measurement": "Activity", "setting": "LNCaP [28]", "result": "Active"}, {"measurement": "AUCt", "setting": "Mus musculus [29]", "result": 351, "unit": "µg/mL/min"}, {"measurement": "Cmax", "setting": "[30]", "result": 2960, "unit": "ng/mL"}, {"measurement": "half-life at 5 µM", "setting": "[31]", "result": 1.23, "unit": "h"}, {"measurement": "AUC", "setting": "Mus musculus [32]", "result": 171, "unit": "µg/mL/min"}, {"measurement": "Tmax", "setting": "[33]", "result": 5, "unit": "min"}]}]}
